Laboratory results as given in PubChem BioAssay.
Activity calls are given as the source filed them.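 Rule for the calls, unless noted: active = viability at or under a set limit in both replicates, limit being median viability minus 3 SD (cut at about 48% in these data, passing the limit was not always enough); inconclusive = at or under the limit in just one replicate; inactive = at or above the limit in both replicates.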

Columns and labels:
[1] = Her2 expression decrease, cell viability multiplex – SKBR3 breast tumor cells, AlphaScreen, ATP viability, primary screen (AID 461;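 active = Her2 level under about 52% in both replicate screens, with viability over 70% of control, limit read from the data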;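 for Her2 level: lower value means less Her2 protein in the cells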;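 for viability: percent of carrier control wells set as 100% viability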); settings: SKBR3 Her2 protein level, 18-24 h, measured here: SKBR3 viability, ATP luminescence, at 10 µM
[2] = biological target: Receptor tyrosine-protein kinase erbB-2 (Homo sapiens) (UniProt P04626); test: as above; settings: 18-24 h, at 10 µM, stronger effect = lower value
Chain of Receptor tyrosine-protein kinase erbB-2 (Homo sapiens) (P04626 whole entry, looked up): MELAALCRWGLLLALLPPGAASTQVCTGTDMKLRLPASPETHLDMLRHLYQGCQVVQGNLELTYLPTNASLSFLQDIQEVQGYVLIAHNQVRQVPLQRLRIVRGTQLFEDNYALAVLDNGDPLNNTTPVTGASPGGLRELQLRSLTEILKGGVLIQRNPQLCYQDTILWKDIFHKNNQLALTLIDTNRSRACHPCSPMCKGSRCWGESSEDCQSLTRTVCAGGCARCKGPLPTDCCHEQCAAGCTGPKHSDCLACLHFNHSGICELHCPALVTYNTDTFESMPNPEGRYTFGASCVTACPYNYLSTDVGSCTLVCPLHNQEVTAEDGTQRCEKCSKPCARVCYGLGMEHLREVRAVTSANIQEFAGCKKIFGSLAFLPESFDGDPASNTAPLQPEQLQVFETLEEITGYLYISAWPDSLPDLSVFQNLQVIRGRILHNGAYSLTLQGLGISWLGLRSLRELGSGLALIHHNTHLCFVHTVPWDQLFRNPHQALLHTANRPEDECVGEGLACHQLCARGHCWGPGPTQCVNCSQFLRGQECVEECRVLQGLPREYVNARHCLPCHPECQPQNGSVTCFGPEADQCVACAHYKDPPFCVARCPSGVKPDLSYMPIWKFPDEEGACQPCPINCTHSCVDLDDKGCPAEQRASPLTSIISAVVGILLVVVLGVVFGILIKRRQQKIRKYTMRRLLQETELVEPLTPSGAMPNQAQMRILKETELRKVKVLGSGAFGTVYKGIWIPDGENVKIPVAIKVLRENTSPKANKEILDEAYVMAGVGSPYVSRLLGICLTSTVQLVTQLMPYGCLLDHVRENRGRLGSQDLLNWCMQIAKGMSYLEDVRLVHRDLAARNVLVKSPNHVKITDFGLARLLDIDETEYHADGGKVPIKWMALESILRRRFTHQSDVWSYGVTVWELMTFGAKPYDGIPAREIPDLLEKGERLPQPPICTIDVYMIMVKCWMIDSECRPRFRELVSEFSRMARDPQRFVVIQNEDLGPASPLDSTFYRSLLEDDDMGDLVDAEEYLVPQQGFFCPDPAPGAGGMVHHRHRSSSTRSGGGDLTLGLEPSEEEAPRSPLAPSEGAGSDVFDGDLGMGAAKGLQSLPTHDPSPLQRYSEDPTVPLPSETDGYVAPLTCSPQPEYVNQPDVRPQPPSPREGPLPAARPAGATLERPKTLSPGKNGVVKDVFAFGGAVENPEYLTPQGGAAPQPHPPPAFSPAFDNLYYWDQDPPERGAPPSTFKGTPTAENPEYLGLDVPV

[3] = reduced viability of SK-BR-3 breast cancer cells – cell-based, 24 h, human, pilot screen (AID 572;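 active = viability at or below 10% of carrier control in both of two separate runs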;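 note: compound exposure lasted between 18 and 24 h rather than exactly 24 h; 100% = carrier-treated control wells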); settings: SK-BR-3 viability, CellTiter-Glo luminescence, at 10 µM, stronger effect = lower value
[4] = HUVEC growth inhibition – cell-based, human, primary screen (AID 575;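 active = viability at or below 30% in both replicate assays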;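 note: 100% = median of untreated cell wells with 0.1% DMSO on each plate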); settings: HUVEC proliferation, CellTiter-Glo luminescence, 72 h; at 10 µM; stronger effect = lower value
Outline: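 Timing: 72 h treatment at 37 °C; material: HUVEC primary cells; technique: CellTiter-Glo luminescence measuring cellular ATP; controls: vehicle and MePR control wells; measure: percent of median DMSO-control luminescence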

[5] = H69AR cell proliferation blockers – human, duplicate replicates, primary screen (AID 580); settings: H69AR lung tumor cells viability, ATP luminescence, 72 h; at 10 µM; stronger effect = lower value;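 note: 100% = mean luminescence of untreated wells and 0% = no signal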
[6] = MRP1 drug-resistance reversers in H69AR cells – cell-based, doxorubicin co-treatment, pilot screen (AID 601;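 active = viability loss from added drug above about 55%, and viability with drug at most 40%, in both replicates, limit read from the data, passing the limit was not always enough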); settings: CellTiter-Glo, 72 h, at 10 µM; for differential viability (reversal): stronger effect = higher value
[7] = yeast transport mutant growth inhibition pilot in 384-well plates, post-Golgi transport modulator project (AID 636; in the data active = inhibition above about 31%); settings: absorbance 615 nm, about 18 h, stronger effect = higher value
[8] = growth suppression of yeast trafficking mutant, preliminary HTS, modulators of trafficking downstream of Golgi apparatus project, 1536-format plate, OD 615 nm (AID 637; in the data active = inhibition above about 30%); settings: yeast transport mutant growth, absorbance 615 nm, 18 h; stronger effect = higher value
[9] = H69AR cells + 2 uM doxorubicin, measured here: viability with 2 uM doxorubicin, stronger effect = lower value
[10] = H69AR cells, compound alone cytotoxicity

Compound | viability [1] [%] | Her2 level [2] | viability [3] | viability [4] | viability [5] | differential viability (reversal) ([6]; H69AR cells + 2 uM doxorubicin) | viability [6, 9] [%] | viability [6, 10] [%] | inhibition [7] | inhibition [8]
Cc1nc2ccc(CCO)cc2s1 | 97.5 | 95.5% (inactive) | 97.5% (inactive) | 102% (inactive) | 93.9% (inactive) | -0.945% (inactive) | 94.8 | 93.9 | -5.89% (inactive) | 0.79% (inactive)
Cn1cnnc1SCC(=O)Nc1sc2c(c1C#N)CCCCC2 | 86 | 102% (inactive) | 86% (inactive) | 73.5% (inactive) | 95.2% (inactive) | 11.4% (inactive) | 83.9 | 95.2 | 10.1% (inactive) | 27.9% (inactive)
CCc1nnc2c3cnn(-c4ccccc4)c3ncn12 | 93.5 | 95% (inactive) | 93.5% (inactive) | 102% (inactive) | 110% (inactive) | 15.1% (inactive) | 94.6 | 110 | -3.92% (inactive) | 2.38% (inactive)
O=C(C1CC1)N1CCc2cc(S(=O)(=O)N(CCO)Cc3ccccc3)ccc21 | 94 | 102% (inactive) | 94% (inactive) | 77% (inactive) | 98.8% (inactive) | -1.38% (inactive) | 100 | 98.8 | -0.4% (inactive) | -0.33% (inactive)
CCCC(C)c1nnc(NC(=O)C2CCCO2)s1 (stereo not given) | 126 | 91% (inactive) | 126% (inactive) | 95.8% (inactive) | 93.9% (inactive) | 0.895% (inactive) | 93 | 93.9 | -7.33% (inactive) | -3.06% (inactive)
CCOc1cccc(C(=O)Nc2cccc(-c3nc4ncccc4o3)c2C)c1 | 99 | 75.5% (inactive) | 99% (inactive) | 81.5% (inactive) | 75.6% (inactive) | -12.9% (inactive) | 88.5 | 75.6 | -0.39% (inactive) | -0.97% (inactive)
Cc1cccc(NC(=O)CC(C)(C)C)c1 | 110 | 90.5% (inactive) | 110% (inactive) | 92.4% (inactive) | 97.9% (inactive) | 2.31% (inactive) | 95.6 | 97.9 | -6.53% (inactive) | -5.08% (inactive)
COC(=O)C1(C)NC(c2ccco2)C2C(=O)N(c3ccc(C)cc3)C(=O)C21 (stereo not given) | 106 | 95% (inactive) | 106% (inactive) | 96.6% (inactive) | 91.5% (inactive) | -3% (inactive) | 94.5 | 91.5 | -5.27% (inactive) | -3.83% (inactive)
Cc1ccc(-c2csc3nnc(SCC(=O)NCc4ccco4)n23)cc1 | 88.5 | 84.5% (inactive) | 88.5% (inactive) | 85.6% (inactive) | 84.2% (inactive) | 0.64% (inactive) | 83.6 | 84.2 | -6.27% (inactive) | -4.19% (inactive)
C=CCOc1nc2c(c(=O)n(C)c(=O)n2C)n1C | 96.5 | 100% (inactive) | 96.5% (inactive) | 90.9% (inactive) | 94.4% (inactive) | 12.4% (inactive) | 82 | 94.4 | -3.25% (inactive) | 1.33% (inactive)
CCOC(=O)c1ccccc1NC(=O)c1ccc(NS(C)(=O)=O)cc1 | 93.5 | 83.5% (inactive) | 93.5% (inactive) | 97% (inactive) | 80.7% (inactive) | -1.98% (inactive) | 82.7 | 80.7 | -4.53% (inactive) | -3.81% (inactive)
C=CCc1c(C)nc(SC)nc1Nc1ccc(C(=O)O)cc1 | 106 | 74.5% (inactive) | 106% (inactive) | 84.2% (inactive) | 86.9% (inactive) | 1.22% (inactive) | 85.7 | 86.9 | -6.89% (inactive) | 3.28% (inactive)
O=S(=O)(c1ccccc1)c1nc(-c2cccs2)oc1NCC1CCCO1 (stereo not given) | 84.5 | 97% (inactive) | 84.5% (inactive) | 87.9% (inactive) | 99.7% (inactive) | -2.42% (inactive) | 102 | 99.7 | 2.67% (inactive) | 10.7% (inactive)
O=c1cc(COn2nnc3ccc(C(F)(F)F)cc32)nc2sccn12 | 89.5 | 91.5% (inactive) | 89.5% (inactive) | 104% (inactive) | 85.7% (inactive) | -19.7% (inactive) | 105 | 85.7 | -1.71% (inactive) | 0.63% (inactive)
